DAGLB inhibitor: blocks human DAGLB lipase activity | Q8NCG7 | HEK293T DAGLB membrane lysate, EnzChek fluorogenic substrate | inhibition, % at 5.17 µM | 0.059% of 340,000 active | AID 504411; in the data active = inhibition above about 34%;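 note: 0% = enzyme with vehicle and 100% = wells lacking enzyme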
Target sequence (Q8NCG7 whole entry, looked up): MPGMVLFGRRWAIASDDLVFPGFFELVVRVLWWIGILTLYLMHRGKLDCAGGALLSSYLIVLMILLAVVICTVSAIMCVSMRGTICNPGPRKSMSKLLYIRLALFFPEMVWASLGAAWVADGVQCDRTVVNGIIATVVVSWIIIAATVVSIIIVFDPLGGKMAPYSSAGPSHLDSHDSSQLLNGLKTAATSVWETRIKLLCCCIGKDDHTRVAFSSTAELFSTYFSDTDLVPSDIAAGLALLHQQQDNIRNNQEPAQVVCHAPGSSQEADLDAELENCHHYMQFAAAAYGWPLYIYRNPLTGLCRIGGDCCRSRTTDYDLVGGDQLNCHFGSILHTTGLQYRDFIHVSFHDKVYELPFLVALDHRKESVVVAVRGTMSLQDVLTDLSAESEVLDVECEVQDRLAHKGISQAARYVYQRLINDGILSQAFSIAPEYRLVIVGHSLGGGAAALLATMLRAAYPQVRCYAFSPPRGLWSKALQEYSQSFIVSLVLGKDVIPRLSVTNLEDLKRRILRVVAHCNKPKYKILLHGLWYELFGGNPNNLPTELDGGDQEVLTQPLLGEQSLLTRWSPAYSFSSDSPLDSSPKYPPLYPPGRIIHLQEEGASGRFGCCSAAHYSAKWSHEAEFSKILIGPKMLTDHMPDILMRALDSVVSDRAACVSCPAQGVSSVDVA
iPSC survival up: enhancers of human iPSC single-cell survival; survival enhancement, % at 20 µM; AID 602274; 0.044% of 360,000 active; hiPSC single-cell survival, ATPlite luminescence; 100% = ROCK inhibitor wells, 0% = DMSO; in the data active = survival enhancement above about 18%;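 note: cells exposed to compounds for 16 hours before the ATP read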
MT1-MMP act inh: MT1-MMP (human) activation inhibition; P50281; HT1080 RFP-PRO-GFP cells, GFP/RFP ratio fluorescence, overnight; percent of plate control window, DMSO zero; GFP/RFP ratio change, % at 20 µM; 0.061% of 360,000 active; AID 651647;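 active = GFP/RFP ratio change of at least 30% with cell ATP level not reduced by more than half and red fluorescence within 50% of control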
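Read-out: GFP/RFP fluorescence ratio; Test system: RFP-PRO-GFP reporter HT1080 cells; Compound dosing: single-point 20 µM compound, 1% DMSO; Times: overnight compound exposure at 37 °C.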
Cneo AK release: causes C. neoformans cell lysis; adenylate kinase release luminescence, 4 h; normalised: neutral wells 0, clomiphene wells 100; lysis activity, % at 15 µM; 0.2% of 360,000 active;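 active = mean lysis activity across replicates of at least 80%, whatever share of replicates individually reach that level; inactive = mean lysis activity below 80%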
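Test system: log-phase Cryptococcus neoformans yeast cells. Input: 5 × 10^6 yeast cells/mL. Medium: fresh YPD growth medium. Doses: single dose. Incubation: static 4 h at 37 °C with compound, 1 h detection. Measured by: luminescent adenylate kinase detection reagent. Read-out: signal increase indicating cell lysis. Benchmarks: Clomiphene.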
rRNA inh HTS: inhibits bacterial ribosomal RNA function over humanized ribosomes. AID 720706. 1.6% of 350,000 active. GFP signal change (wild-type ribosome), % (concentration not given with the values). E. coli WT GFP vs humanized-ribosome RFP mutants, fluorescence, 24 h; hits give low values; DMSO median 0, no signal -100;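 active = significant combined selectivity score with lowered wild-type GFP, culture density cut under 30%, mutant RFP and density less affected; inactive = any of these conditions unmet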
SKN-1 block: blocks SKN-1 activity in C. elegans. inhibition, % at 21.8 µM. 0.49% of 360,000 active. C. elegans VP596 Pgst-4::GFP/RFP ratio, acrylamide-induced, 24 h;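 active = interference check ratio from 0.5 to 1.5 plus GFP to RFP signal ratio inhibition reaching or exceeding a fixed threshold, cut at about 30% in these data, passing the limit was not always enough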
* hit, by the source's call; x = no result shown; ! = not confirmed by another sample. Rows were chosen to be rich in hits. Some 1.8% of all compounds tested hit in one or more screens of this group.

SMILES | DAGLB inhibitor | iPSC survival up | MT1-MMP act inh | Cneo AK release | rRNA inh HTS | SKN-1 block
Clc1ccc(-c2cn3cccnc3n2)cc1Cl | -1.5 | -2.1 | 44.9 | 7.3 | x | 41.8*
COc1ccc(C(C)=O)cc1CSc1nnc(C)n1-c1ccccc1 | 0.2 | -2.3 | -2.0 | -3.7 | x | -3.5
CCc1ccc(NC(=O)COC(=O)CCCC2=NS(=O)(=O)c3ccccc3N2)cc1 | -2.8 | 0.4 | 0.8 | -2.1 | -17.0* | 7.6
Nc1[nH]c(C(=O)c2ccccc2)c(-c2ccccc2[N+](=O)[O-])c1C(=O)NCCc1c[nH]c2ccccc12 | x | x | x | x | -38.5* | x
O=C(c1ccc(F)cc1)N1CC(=O)N2[C@H](CO)[C@H](c3ccc(C#CC4CCCCC4)cc3)[C@@H]2C1 | x | x | x | x | 1.4 | x
O=C(Nc1cccc(F)c1)N1CC(=O)N2[C@H](CO)[C@@H](c3ccc(C#Cc4cccnc4)cc3)[C@H]2C1 | x | x | x | x | -3.3 | x
COC(=O)c1ccccc1Oc1nc(Cl)cc(OC)n1 | 1.1 | 1.2 | 11.1 | 1.5 | x | -1.0
O=C(NCc1cccnc1)c1ccc(COc2ccccc2Br)o1 | 2.3 | -0.6 | 0.0 | 0.7 | -23.5* | 4.6
CC1(C(=O)NS(=O)(=O)c2ccc(Cl)cc2)CCN1C(=O)CCc1ccc(Cl)cc1Cl (stereo not drawn) | x | -3.8 | 0.6 | -0.6 | -29.9* | 14.3
O=C(CNCc1ccc(Cl)cc1)Nc1ccc(C(=O)N2CCCCCC2)cc1 | -1.8 | -0.3 | 5.5 | 0.5 | -29.7* | 20.1
CC1=NOC(=O)/C1=C/c1ccc(-c2ccc(Cl)cc2)o1 | 28.0 | -1.5 | -6.2 | -1.2 | x | 37.4*
c1ccc(COn2nnc3ccccc32)c(COn2nnc3ccccc32)c1 | -4.0 | -2.6 | -4.3 | -1.8 | -42.7* | 12.3
COC(=O)c1cn(CCOc2ccc(C)cc2)c2ccccc12 | -11.8 | 6.8 | 10.7 | -0.1 | x | 4.8
CCCCCCCCCCCCCCCC[N+](C)(C)CCl | -1.2 | -1.8 | -8.0 | x | -56.4 | 37.6*
CCCCCCc1cc2cc(-c3nnc(-c4ccccc4O)o3)c(=O)oc2cc1O | -45.4 | 4.9 | -475.3 | -0.6 | x | 57.2*
COc1ccccc1NCC(=O)NNC(C)C(=O)Nc1cccc(Cl)c1 (stereo not drawn) | 0.8 | 0.3 | 6.0 | -0.1 | -32.2* | 4.0
COc1ccc(C(=O)Nc2ccc3ncccc3c2)cc1 | -2.3 | -0.7 | 2.9 | -8.1 | -3.6 | -11.2
CN(C)Cc1c(O)ccc2c(=O)c(-c3ccccc3Cl)c(C(F)(F)F)oc12 | 0.1 | -0.3 | 0.0 | -0.8 | -14.6 | -6.6
Cc1ccc(O)c(CNc2cccc(C)n2)c1 | 3.0 | 0.1 | 9.6 | 19.8 | -0.8 | 2.3
Cc1cc(C)cc(-n2cccc2/C=C2/C(=N)N3C(=NC2=O)SN=C3S(C)(=O)=O)c1 | 13.3 | 0.0 | -6.9 | x | -27.6* | 17.5
COc1cccc(-c2cccc(NC(=O)C3CCN(CC4CCOC4)CC3)c2)c1 (stereo not drawn) | -2.2 | 0.0 | -1.2 | 0.7 | -1.0 | 46.5*
COc1ccccc1S(=O)(=O)N[C@H]1C=C[C@H](CC(=O)N2CCCCC2)O[C@@H]1CO | x | x | x | 20.5 | -1.1 | x
CCOC(=O)c1ccc(NC(=O)C(C)Sc2nc(O)c(-c3ccccc3)c(=O)[nH]2)cc1 (stereo not drawn) | -1.3 | 1.9 | 0.9 | x | 1.2 | 10.7
CC(=O)N(C)C[C@@H]1Oc2ncc(C#Cc3ccccn3)cc2C(=O)N([C@@H](C)CO)C[C@H]1C | x | x | x | 40.4 | 9.6 | x
O=C(N/N=C/c1ccc(Br)cc1)c1ccccc1-n1cccc1 | 1.6 | 0.9 | -3.0 | x | -41.2* | 3.6
SMILES | DAGLB inhibitor | iPSC survival up | MT1-MMP act inh | Cneo AK release | rRNA inh HTS | SKN-1 block
CC(=O)Nc1cc(NC(C)=O)cc(C(=O)OC(C)C(=O)Nc2ccc(S(=O)(=O)N3CCCC3)cc2)c1 (stereo not drawn) | 1.2 | 1.1 | 1.8 | 2.6 | -13.4 | 3.3
O=C(c1ccncc1)N1CC(=O)N2[C@H](CO)[C@@H](c3ccc(C#CCC4CCCC4)cc3)[C@H]2C1 | x | x | x | x | -51.6 | x
COCCNC(=O)[C@H]1[C@H](CO)[C@H]2Cn3c(ccc(C4=CCCCC4)c3=O)[C@@H]1N2C(=O)C1CCCC1 | x | x | x | x | -1.1 | x
CCc1ccc(/C=N/NC(=O)Cc2ccc(OC)c(OC)c2)s1 | 2.0 | 2.6 | -6.9 | -1.2 | -23.6* | 17.4
Nc1ccc(Oc2ccc3nc(-c4ccccc4)c(-c4ccccc4)nc3c2)cc1 | -2.0 | x | x | 0.1 | x | x
N#C/C(=C/C1=C(N2CCOCC2)C(=C/c2ccc(Cl)cc2)/CC1)C(=O)Nc1ccccc1F | -2.9 | -0.9 | 8.4 | 0.3 | 0.3 | 43.9*
C/C=C/c1ccc([C@@H]2[C@@H](CO)N(C(=O)C3CC3)C23CN(S(=O)(=O)CC)C3)cc1 | x | x | x | x | -1.4 | x
C[C@@H]1CN([C@H](C)CO)C(=O)c2cc(NC(=O)NC3CCCCC3)ccc2O[C@@H](C)CCCCO[C@@H]1CN(C)S(=O)(=O)c1ccccc1 | x | x | x | -2.5 | -1.2 | x
CCCc1nc2ccccc2n1Cc1ccccc1OC | 0.1 | 6.8 | 3.0 | 7.0 | -45.5* | 5.5
COc1ccccc1C#Cc1ccc2c(c1)O[C@@H](CN(C)C(C)=O)[C@@H](C)CN([C@H](C)CO)S2(=O)=O | x | x | x | 98.7* | 0.4 | x
Nc1ccc(Oc2cc(N)cc(Oc3ccccc3)c2)cc1 | -0.5 | 0.4 | -3.0 | 0.0 | -20.8* | 14.6
C[C@H]1CC(=O)N[C@H](c2ccccc2)C/C=C\C[C@H](c2ccc3c(c2)OCO3)NC1=O | x | x | x | x | -2.5 | x
CCCc1[nH]n(-c2nc3ccccc3s2)c(=O)c1C=NCCN1CCOCC1 | 4.6 | -0.1 | 4.7 | 6.3 | x | -3.8
COc1ccc(NC(=O)Nc2ccc3c(c2)C(=O)N([C@@H](C)CO)C[C@H](C)[C@H](CN(C)S(=O)(=O)c2cn(C)cn2)O3)cc1 | x | x | x | 0.9 | 0.3 | x
O=C(O)CCNS(=O)(=O)c1ccc2ccccc2c1 | -3.5 | 0.0 | 7.6 | 8.9 | x | 5.8
O=C(NCC(=O)N1CCOCC1)c1ccc(Cl)c(Cl)c1 | -0.2 | 3.7 | 1.4 | 0.4 | -1.2 | 37.2*
O=C(N[C@H]1C=C[C@H](CC(=O)N2CCOCC2)O[C@H]1CO)c1ccccn1 | x | x | x | -0.4 | 3.8 | x
COc1ccc(-c2c(C(C)=O)c(C)nc3sc4c(c23)NC(c2ccccc2)NC4=O)cc1 (stereo not drawn) | 3.4 | 2.6 | 0.1 | 2.4 | x | -11.7
O=C(CSc1nc(-c2ccco2)cc(C(F)(F)F)n1)NC1CCCCCCC1 | 0.8 | 3.0 | -9.0 | x | x | 36.7*
CCN(CC)c1ccc(/C=N/NC(=O)c2ccc(Br)o2)cc1 | 3.8 | 0.1 | -0.2 | x | -23.0* | -5.5
NS(=O)(=O)c1ccc(NC(=O)Nc2ccc(Cl)cc2)cc1 | 0.2 | 0.9 | 5.0 | x | -26.4* | 10.5

High-throughput results (PubChem BioAssay)
